PMC10985026 (Acta Pharmaceutica Sinica. B, 2023)
Like-named read-outs stand apart in the source and are kept apart here.

Key:
Sam50 and COX II = test: Western blot of Sam50 and COX II; type: cell-based, murine; conditions: 4T1, 2 μmol/L, 24 h
In short: (§1)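 4T1 cells at about 70% confluence in 6-well plates were treated 24 h with test compound or DMSO vehicle. Protein was extracted in RIPA buffer with PMSF and phosphatase inhibitors, immunoblotted, and detected by enhanced chemiluminescence imaging. Sam50/COX II blots: n = 3.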

NLRP3 inflammasome = test: Western blot of NLRP3; type: cell-based, murine; conditions: 4T1, 2 μmol/L, 24 h, compared to control group
In short: as §1

[1] = system: Renca (kidney cancer) cells; test: MTT cytotoxicity assay, Renca; type: cell-based, murine; conditions: 48 h, read-out: IC50 Renca
In short: (§2)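 Cells were cultured in DMEM/RPMI-1640/MEM with 10% FBS and 1% penicillin–streptomycin at 37 °C, 5% CO2; Renca medium also had 1 mmol/L sodium pyruvate and 2 mmol/L L-glutamine. Cells at about 50% confluence in 96-well plates were exposed to a concentration series for 48 h (DMSO vehicle). MTT was added for 4 h at 37 °C, formazan dissolved in DMSO, and absorbance read on a plate reader. Results are mean ± SD.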

4T1 subcutaneous tumor = test: Anti-tumor effect in vivo, 4T1 subcutaneous tumor model; parameters: species or system BALB/c mouse; conditions: 4T1-bearing BALB/c mice, after 27 days
In short: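 Subcutaneous 4T1 tumours were grown in female BALB/c mice (6–8 weeks, 18–20 g). At about 50 mm3 on day 7, mice were randomised to five groups: PBS, each parent drug alone, the parent drugs combined, or test compound. Dosing was i.v. every two days, with body weight and tumour volume measured regularly. Main organs and blood were collected at study end for safety assessment.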

HUVEC = test: MTT cytotoxicity assay, HUVEC; type: cell-based, human; conditions: 48 h, read-out: IC50 HUVEC
In short: as §2

B16F10 (melanoma) cells = test: MTT cytotoxicity assay, B16F10; type: cell-based, murine; conditions: read-out: IC50 B16F10
In short: as §2

L-929 = test: MTT cytotoxicity assay, L-929; type: cell-based, murine; conditions: read-out: IC50 L-929
In short: as §2

[2] = system: 4T1 (breast cancer) cells; test: MTT cytotoxicity assay, 4T1; type: cell-based, murine; conditions: 48 h, read-out: IC50 4T1
[3] = MTT, mean ± SD of three experiments
[4] = MTT, 48 h, mean ± SD of three experiments

Row | Compound | protein concentrations of Sam50 and COX II (Sam50 and COX II) | NLRP3 inflammasome expression upregulation (NLRP3 inflammasome) | IC50 ([1]; Mus musculus, Renca) | relative tumor volume versus PBS group (4T1 subcutaneous tumor) | IC50 (HUVEC; Homo sapiens, HUVEC) | IC50 (B16F10 (melanoma) cells; Mus musculus, B16-F10, 48 h) | IC50 (L-929; Mus musculus, L929, 48 h) | IC50 ([2]; Mus musculus) | IC50 [1, 3] | IC50 (HUVEC; [3]) | IC50 (B16F10 (melanoma) cells; [4]) | IC50 (L-929; [4]) | IC50 [2, 3]
1 | CC(=O)Nc1ccc(O)cc1 [APAP, Acetaminophen] | significantly downregulated | approximately 1.2 fold | > 100 µM | no significant difference | > 100 µM | > 100 µM | 73.3 ± 0.88 µM | > 100 µM | – | – | – | – | –
2 | O=C1[O][Pt]2([NH][C@@H]3CCCC[C@H]3[NH]2)[O]C1=O [Oxa, Oxaliplatin] | no significant effect | – | – | no significant difference | – | – | – | – | > 100 µM | 32.5 ± 2.01 µM | 25.9 ± 0.96 µM | 44.6 ± 0.93 µM | 13.4 ± 0.66 µM
